{
  "source": "ChEMBL document CHEMBL2069207",
  "about": "“Polyhydroxylated steroidal glycosides from Paris polyphylla” (J Nat Prod, 2012)",
  "note": "Active and inactive are the calls of the source. The calls are words filed in the database; no cut-off is given here.",
  "data": [
    {"tested_on": "CCRF-CEM", "experiment": "Cytotoxicity against human CCRF-CEM cells by XTT assay", "format": "functional, cell-based", "how_it_was_run": "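CCRF-CEM human leukemia cells were exposed to 0.001 to 100 μM to build dose–response curves, read by XTT proliferation assay. IC50 was taken from the curves. Only agents giving at least 80% inhibition in a 100 μM screen were taken forward. An equivalent DMSO concentration was the negative control and viability reference, and doxorubicin was the positive control.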", "units": {"IC50": "µM"}, "values": [
      {"molecule": "C[C@H](CCC1(O)OC2CC3C4CC=C5C[C@@H](O[C@@H]6O[C@H](CO)C(O[C@@H]7O[C@@H](CO)[C@H](O)[C@H]7O)[C@@H](O)[C@H]6O[C@@H]6O[C@@H](C)[C@H](O)[C@@H](O)[C@H]6O)CC[C@]5(C)C4CC[C@]3(C)C2[C@@H]1C)CO[C@@H]1O[C@H](CO)[C@@H](O)[C@H](O)[C@H]1O", "note": "(some centres not stated) [PARISAPONIN I]", "IC50": 1.23},
      {"molecule": "C[C@H](CC[C@@]1(O)O[C@H]2C[C@H]3[C@@H]4CC=C5C[C@@H](O[C@@H]6O[C@H](CO)[C@@H](O[C@@H]7O[C@@H](C)[C@H](O[C@@H]8O[C@@H](C)[C@H](O)[C@@H](O)[C@H]8O)[C@@H](O)[C@H]7O)[C@H](O)[C@H]6O[C@@H]6O[C@@H](C)[C@H](O)[C@@H](O)[C@H]6O)CC[C@]5(C)[C@H]4CC[C@]3(C)[C@H]2[C@@H]1C)CO[C@@H]1O[C@H](CO)[C@@H](O)[C@H](O)[C@H]1O", "note": "[DICHOTOMIN]", "IC50": 0.59},
      {"molecule": "CC1=C(CC[C@@H](C)CO[C@@H]2O[C@H](CO)[C@@H](O)[C@H](O)[C@H]2O)O[C@H]2C[C@H]3[C@@H]4CC=C5C[C@@H](O[C@@H]6O[C@H](CO)[C@@H](O[C@@H]7O[C@@H](C)[C@H](O[C@@H]8O[C@@H](C)[C@H](O)[C@@H](O)[C@H]8O)[C@@H](O)[C@H]7O)[C@H](O)[C@H]6O[C@@H]6O[C@@H](C)[C@H](O)[C@@H](O)[C@H]6O)CC[C@]5(C)[C@H]4CC[C@]3(C)[C@@H]12", "IC50": 6.52},
      {"molecule": "C[C@H](CC[C@@]1(O)O[C@H]2C[C@H]3[C@@H]4CC=C5C[C@@H](O[C@@H]6O[C@H](CO)[C@@H](O)[C@H](O[C@@H]7O[C@H](CO)[C@@H](O)[C@H](O)[C@H]7O)[C@H]6O[C@@H]6O[C@@H](C)[C@H](O)[C@@H](O)[C@H]6O)CC[C@]5(C)[C@H]4CC[C@]3(C)[C@H]2[C@@H]1C)CO[C@@H]1O[C@H](CO)[C@@H](O)[C@H](O)[C@H]1O", "IC50": 1.77},
      {"molecule": "COc1cccc2c1C(=O)c1c(O)c3c(c(O)c1C2=O)C[C@@](O)(C(=O)CO)C[C@@H]3O[C@H]1C[C@H](N)[C@H](O)[C@H](C)O1", "note": "[DOXORUBICIN]", "IC50": 2.14},
      {"molecule": "C[C@H](CC[C@@]1(O)O[C@H]2C[C@H]3[C@@H]4CC=C5C[C@@H](O[C@@H]6O[C@H](CO)[C@@H](O[C@@H]7O[C@@H](CO)[C@H](O)[C@H]7O)[C@H](O)[C@H]6O[C@@H]6O[C@@H](C)[C@H](O)[C@@H](O)[C@H]6O)CC[C@]5(C)[C@H]4CC[C@]3(C)[C@@]2(O)[C@@H]1C)CO[C@@H]1O[C@H](CO)[C@@H](O)[C@H](O)[C@H]1O", "note": "[PARISYUNNANOSIDE A]", "IC50": 6.68}
    ]},
    {"tested_on": "CCRF-CEM", "experiment": "Cytotoxicity against human CCRF-CEM cells at 100 uM by XTT assay", "format": "functional, cell-based", "how_it_was_run": "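Human CCRF-CEM leukemia cells; single fixed concentration of 100 μM. Proliferation inhibition was read by XTT assay and expressed as inhibition rate. Viability was referenced to an equivalent DMSO concentration as negative control. Doxorubicin served as positive control.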", "values": [
      {"molecule": "CC(C)(O)C(O)CC[C@](C)(O)[C@H]1CC[C@@]2(O)C3=CC(=O)[C@@H]4C[C@@H](O)[C@@H](O)C[C@]4(C)[C@H]3CC[C@]12C", "note": "(some centres not stated)", "Activity": "inactive"},
      {"molecule": "CC1=CO[C@@]2(O[C@H]3C[C@H]4[C@@H]5CC=C6C[C@@H](O)C[C@@H](O[C@@H]7O[C@H](CO)[C@@H](O)[C@H](O[C@@H]8OC[C@@H](O)[C@H](O)[C@H]8O)[C@H]7O[C@@H]7O[C@@H](C)[C@H](O)[C@@H](O)[C@H]7O)[C@]6(C)[C@H]5CC[C@]4(C)[C@H]3[C@@H]2CO[C@@H]2O[C@H](CO)[C@H](O)[C@H](O)[C@H]2O)[C@@H](O)[C@H]1O[C@@H]1O[C@H](C)[C@H](O)[C@H](O)[C@H]1O", "Activity": "inactive"},
      {"molecule": "C[C@@H]1O[C@@H](O[C@H]2[C@H](O[C@@H]3C[C@H](O)CC4=CC[C@H]5[C@@H]6C[C@@H]7O[C@@]8(OC[C@H](C)[C@H](O[C@@H]9O[C@H](C)[C@H](O)[C@H](O)[C@H]9O)[C@@H]8O)[C@@H](CO)[C@@H]7[C@@]6(C)CC[C@@H]5[C@]43C)O[C@H](CO)[C@@H](O)[C@@H]2O[C@@H]2OC[C@@H](O)[C@H](O)[C@H]2O)[C@H](O)[C@H](O)[C@H]1O", "Activity": "inactive"},
      {"molecule": "C=C1CO[C@@]2(O[C@H]3C[C@H]4[C@@H]5CC=C6C[C@@H](O)C[C@@H](O[C@@H]7O[C@H](CO)[C@@H](O)[C@H](O[C@@H]8OC[C@@H](O)[C@H](O)[C@H]8O)[C@H]7O[C@@H]7O[C@@H](C)[C@H](O)[C@@H](O)[C@H]7O)[C@]6(C)[C@H]5CC[C@]4(C)[C@H]3[C@@H]2CO[C@@H]2O[C@H](CO)[C@H](O)[C@H](O)[C@H]2O)[C@@H](O)[C@H]1O[C@@H]1O[C@H](C)[C@H](O)[C@H](O)[C@H]1O", "Activity": "inactive"},
      {"molecule": "CC(C)(O)CC[C@@H](O)[C@](C)(O)[C@H]1CC[C@@]2(O)C3=CC(=O)[C@@H]4C[C@@H](O)[C@@H](O)C[C@]4(C)[C@H]3CC[C@]12C", "Activity": "inactive"},
      {"molecule": "CC1=CO[C@@]2(O[C@H]3C[C@H]4[C@@H]5CC=C6C[C@@H](O)C[C@@H](O[C@@H]7O[C@H](CO)[C@@H](O)[C@H](O[C@@H]8OC[C@@H](O)[C@H](O)[C@H]8O)[C@H]7O[C@@H]7O[C@@H](C)[C@H](O)[C@@H](O)[C@H]7O)[C@]6(C)[C@H]5CC[C@]4(C)[C@H]3[C@@H]2CO)[C@@H](O)[C@H]1O[C@@H]1O[C@H](C)[C@H](O)[C@H](O)[C@H]1O", "Activity": "inactive"}
    ]}
  ]
}
